Test results published in publication PMC7088158 (International Journal of Peptide Research and Therapeutics, 2006).

Legend:
α-chymotrypsin = α-chymotrypsin (Bos taurus, UniProt P00766, DEL14-15/DEL147-148); details: pH 7.5
[1] = target: T1, Human erythrocyte calpain I (Homo sapiens, UniProt P07384); type: biochemical; details: pH 7.5
T1 sequence (P07384 1-714): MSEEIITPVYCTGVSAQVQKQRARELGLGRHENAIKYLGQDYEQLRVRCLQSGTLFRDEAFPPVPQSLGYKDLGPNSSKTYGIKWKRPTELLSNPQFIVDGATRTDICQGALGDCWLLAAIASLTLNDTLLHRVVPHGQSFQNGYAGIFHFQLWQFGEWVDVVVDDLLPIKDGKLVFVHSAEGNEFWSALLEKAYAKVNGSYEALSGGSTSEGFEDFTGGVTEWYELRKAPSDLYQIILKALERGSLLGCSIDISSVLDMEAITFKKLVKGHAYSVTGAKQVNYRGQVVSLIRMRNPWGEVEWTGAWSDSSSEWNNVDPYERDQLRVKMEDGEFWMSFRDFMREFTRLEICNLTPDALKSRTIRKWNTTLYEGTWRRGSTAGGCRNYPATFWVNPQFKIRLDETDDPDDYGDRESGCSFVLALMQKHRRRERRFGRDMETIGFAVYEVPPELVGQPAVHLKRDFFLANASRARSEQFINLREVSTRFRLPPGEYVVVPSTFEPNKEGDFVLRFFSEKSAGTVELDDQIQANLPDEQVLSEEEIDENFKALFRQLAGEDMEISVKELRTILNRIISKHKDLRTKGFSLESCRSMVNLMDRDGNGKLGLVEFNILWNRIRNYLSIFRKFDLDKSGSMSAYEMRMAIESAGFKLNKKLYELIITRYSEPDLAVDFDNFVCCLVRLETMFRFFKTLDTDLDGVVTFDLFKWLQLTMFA
T1 sequence (P04632 1-268 partner): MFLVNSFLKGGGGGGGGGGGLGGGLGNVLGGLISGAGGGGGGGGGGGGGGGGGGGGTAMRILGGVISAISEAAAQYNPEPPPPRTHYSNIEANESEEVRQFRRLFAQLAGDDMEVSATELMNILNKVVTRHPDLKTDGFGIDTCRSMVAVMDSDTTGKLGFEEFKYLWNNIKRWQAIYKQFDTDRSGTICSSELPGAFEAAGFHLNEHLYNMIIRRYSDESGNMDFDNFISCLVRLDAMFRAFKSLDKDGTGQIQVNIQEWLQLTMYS

[2] = Aqueous solubility of the substrates; type: physicochemical; details: standard form (CFO-1 N-terminus, Lys(BHQ-2)-amide C-terminus)
primary cortical neurons = test: Live cell imaging of probe entry and fluorescence in primary cortical neurons; type: cell-based, rat; details: washed
In short: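 Cortical neurons from E18 rat cortices, papain-dissociated (2 mg/mL, 30 min, 37 °C), plated at 1 × 10^5 cells/well on poly-D-lysine-coated chambered cover glasses in Neurobasal/B27 medium and used at 5 DIV. Confocal live imaging used a 20× air objective at 37 °C, with 543 nm excitation and emission collected at 560–615 nm. Frames were taken every 1–2 min.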

[3] = tested on: primary hippocampal neurons; test: Live cell imaging of probe entry and fluorescence in primary hippocampal neurons; type: cell-based, rat; details: cA 1 μM preloaded 30 min in Ca2+-free buffer, ionomycin 5 μM then CaCl2 0.2 mM
In short: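 Hippocampal neurons from E18 rat hippocampi, papain-dissociated (2 mg/mL, 30 min, 37 °C), plated at 1 × 10^5 cells/well on poly-D-lysine cover glasses and used at 9–12 DIV. Medium was Neurobasal/B27 with 1% FBS and glutamate, half-replaced on days 4 and 7. Confocal imaging at 37 °C, 20× air objective, 543 nm excitation, 560–615 nm emission, frames every 1–2 min.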

trypsin = details: pH 7.5

| Substance | Stability to chymotrypsin, in words (α-chymotrypsin) | Effectiveness as calpain substrate, in words [1] | other results |
| --- | --- | --- | --- |
| PLGAERP [cXa] | affected remarkably little | rather similar as a calpain substrate to its parent |  |
| VVTAEA [cJ] |  |  | Solubility, in words [2]: very poorly soluble |
| PLVAERP [cXc] |  | dramatically reduced the effectiveness of calpain processing |  |
| VVQAGI [cM] |  |  | Solubility, in words [2]: very poorly soluble |
| EVYGM*M* [cG] |  |  | Solubility, in words [2]: very poorly soluble |
| PLLAERP [cXf] | little improvement |  |  |
| PLLAERP [cXb] | considerably improved chymotryptic stability | at least as an effective calpain substrate as its parent |  |
| PLLAERP [cXe] | very much more stable to chymotrypsin | improved calpain substrate | Intracellular fluorescence following ionomycin (primary cortical neurons; cXe 2 μM 40 min, ionomycin 5 μM): increased intracellular fluorescence; Entry into cells without transporter sequence (primary cortical neurons; cXe 2 μM preloaded 40 min, confocal imaging 37 °C): proved to enter cells without a transporter sequence |
| GSGTSS [cA] |  | proceeded only partially | Intracellular fluorescence on activation of calpain pathways by ionomycin [3]: fluorescence was observed |
| PLFAER [cW] |  | far superior calpain substrate compared to cA | Stability to trypsin, in words (trypsin): poor stability |
| PLLAERP [cXg] | significantly improved |  |  |
